From ChEMBL document CHEMBL4308915, “Synthesis of novel pyrazoline derivatives and the evaluation of death mechanisms involved in their antileukemic activity” (Bioorg Med Chem, 2019) come the findings set out here.

The test system of data set [1] is K562. Briefly: Cytotoxicity against human K562 cells assessed as reduction in cell viability after 24 hrs by MTT assay. Type of data set: functional, cell-based. As to conditions: K562, 24 h. In a few lines: (§1)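 MTT viability after 24 h exposure. Cells seeded at 5x10^4 per well and tested at 1-100 µM. Optical density of untreated cells set as 100% viable. IC50 derived by curve fitting. PBMC from healthy non-smoking volunteers, isolated by Ficoll-Hypaque.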

In another data set the test system is Daudi. Briefly: Cytotoxicity against human Daudi cells assessed as reduction in cell viability after 24 hrs by MTT assay. Type of data set: functional, cell-based. Put shortly:
as §1

In another data set the test system is B16-F10. Briefly: Cytotoxicity against mouse B16F10 cells assessed as reduction in cell viability after 48 hrs by MTT assay. The format is functional, cell-based. As to conditions: B16-F10, 48 h.
In another data set the test system is PBMC. Nature of the data set: Cytotoxicity against human PBMC assessed as reduction in cell viability after 48 hrs by MTT assay. Type of data set: cell-based.
Data set [2] can be described thus: Selectivity index, ratio of IC50 for human PBMC to IC50 for human Jurkat cells after 24 hrs. As to conditions: PBMC versus Jurkat cells, read-out: Ratio IC50. Type of data set: toxicity. Put shortly:
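MTT viability after 24 h exposure to 1-100µM; untreated control OD taken as 100%. IC50 by curve fitting in each line and in PBMC from six healthy donors (Ficoll-Hypaque). SI = IC50 PBMC / IC50 tumor line; SI ≥5 high, 2–5 moderate, <2 low.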

Data set [3] is described as follows: Hemolytic activity in human RBC at 2 times IC50 relative to control. Type of data set: ADME, cell-based, Erythrocyte. As to conditions: red blood cells (erythrocytes), read-out: Activity. Put shortly:
(§2)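 RBC from healthy non-smoking volunteers incubated with increasing concentrations of the selected pyrazolines. Saline served as the 0% lysis control and distilled water as the 100% lysis control. Percent hemolysis calculated relative to these controls.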

A short description of data set [4]: Hemolytic activity in human RBC at 3 times IC50 relative to control. As to conditions: red blood cells (erythrocytes), read-out: Activity. The format is ADME, cell-based, Erythrocyte. In a few lines: as §2
In data set [5] the test system is Jurkat. Briefly: Cell cycle arrest in human Jurkat cells assessed as increase in accumulation at S phase at 30.08 uM after 12 hrs by propidium iodide/RNAse staining based flow cytometric analysis. The format is functional.
The test system of data set [6] is K562. Briefly: Induction of apoptosis in human K562 cells assessed as increase in chromatin condensation at 32 uM by acridine orange/ethidium bromide staining-based fluorescence microscopic analysis. Type of data set: functional, cell-based.
Data set [7] concerns Jurkat. Briefly: Induction of apoptosis in human Jurkat cells assessed as increase in chromatin condensation at 30.08 uM by acridine orange/ethidium bromide staining-based fluorescence microscopic analysis. Type of data set: functional, cell-based.
Data set [8] has as its system Jurkat. Briefly: Induction of DNA fragmentation in human Jurkat cells assessed as increase in ladder formation at 30.08 uM after 12 hrs by ethidium bromide staining based agarose gel electrophoresis method. Type of data set: functional, cell-based.
Data set [9] has as its system K562. Briefly: Induction of apoptosis in human K562 cells assessed as increase in Bax expression at 32 uM after 12 hrs by flow cytometric analysis relative to control. The format is functional.
For data set [10], the system named is Jurkat. Nature of the data set: Induction of apoptosis in human Jurkat cells assessed as increase in Bax expression at 30.08 uM after 12 hrs by flow cytometric analysis relative to control. Type of data set: functional.
The test system of the next data set is Jurkat (human). Nature of the data set: Induction of apoptosis in human Jurkat cells assessed as increase in AIF release at 30.08 uM after 12 hrs by flow cytometric analysis relative to control.

Molecules are shown by their SMILES. Active and inactive are the calls of the source. No cut-off for these calls is given here.

In the case of `COc1cc(C2=NN(C(C)=O)C(c3ccc(Br)cc3)C2)cc(OC)c1OC` (centres undefined), the IC50 was found to be 32 µM with K562 [1], 49.8 µM in the data set on Daudi, 72.7 µM in the data set on B16-F10 and 287 µM with PBMC. Besides, the selectivity ratio at 24 h in data set [2] was found to be 10.6. Besides, the hemolysis at 2 times IC50 in data set [3] was 1.3%. Besides, the hemolysis at 3 times IC50 in data set [4] is 1.6%. For the same compound, in the data set with Jurkat [5], the result was inactive. Further, the result in the data set with K562 [6], with Jurkat [7] and in the data set with Jurkat [8] was Active. Further, the figures for the Activity with K562 [9], in the data set on Jurkat [10] and in the data set with Jurkat (human) were 15.8%, 101.4% and 33.2%, respectively.
